Test system: MS2 coat protein
Experiment: apparent Kd, MS2 coat protein; higher = weaker binding; RNA-MaP array; FMN 200 µM where present
Summary of the method: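 Designs were transcribed by stalled E. coli RNA polymerase on Illumina sequencing-chip clusters. They were titrated with SNAP-549-labelled MS2 coat protein from 0.7 or 1.5 nM, doubling to 3 µM, in 100 mM Tris-HCl pH 7.5, 80 mM KCl, 4 mM MgCl2, BSA, DTT, yeast tRNA and Tween-20, without and then with constant ligand. The apparent Kd is the median of filtered per-cluster fits after normalisation of green signal to red-channel RNA signal and control-cluster median Fmax.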

[1] = designed as: ON switch for flavin mononucleotide, no ligand
[2] = ligand present: flavin mononucleotide, designed as: ON switch for flavin mononucleotide
[3] = designed as: OFF switch for flavin mononucleotide, no ligand
[4] = ligand present: flavin mononucleotide, designed as: OFF switch for flavin mononucleotide

Sequence	apparent Kd [1] [nM]	apparent Kd [2] [nM]	apparent Kd [3] [nM]	apparent Kd [4] [nM]
UUGUCUCAUGAGAAGGACAUGAGGAUCACCCAUGUAGGAUAUCAUGGGUCAGUGGAAUUGAAUCUUCGGAUUCAAUAACUCUAC	15	7		
UCGUUUAUACAAGGAUAUCAAUUUUAGCUUAAUUCAACAUGAGGAUCACCCAUGUAACUAUGGAGUGAGAAGGUGUAAUGGCUU	522	222		
AAAAGAGUAGGAUAUCUGACGCGAAACAUGAGGAUCACCCAUGUAGGGCGGUCCUGCUUAAGAGAAGGGCUCAAAU			99.6	230
ACAGGUGCAGGAUAUACAUGAGGAUCACCCAUGUGAUUAGCAGUCCUCGGACUGCAAUGUAGAAGGGCACCUGU			327	1120
AUCGGGUCAGGAUAUUGUUAGUUUAGUUGUUUGUAUUAGUUCGAGAAGGGACAUGAGGAUCACCCAUGUGGUAA			58.4	73.2
AAACACGGACAUGAGGAUCACCCAUGUGGCGAAAGCCUUGGGAGAAGGAUUAAUGCAAAGCAUAAAUAGGAUAUUCAUACCGUG	1270	243		
AUGAAGUCAGGAUAUCGUUAAUUUAGUUGUUUGUAUUAGUUCGAGAAGGGACAUGAGGAUCACCCAUGUAAGUA			31.7	38.5
UCAUUAGCGGGCGGGUCGGUUGGACAUGAGGAUCACCCAUGUAGAAGGACCGGUGGACUCCGGCGGUAGGAUAUACAUUUGGUG			22	30.7
UGGUACUAGGGAGGAUAUGGGAAGAUACAUGAGGAUCACCCAUGUUUAAGAAUGCCGAGAGGCAACUAGAAGGUCCUAGUACCU	628	38.2		
GGUACUCAGAGAGUACCAAUACGAACAUGAGGAUCACCCAUGUAGGAUAUGCUACUCAAAGAGUAGCAGAAGGACAUGUGCCUA			14.9	101
CUCUUGUAAGGAUAUCUGACAAGUGACGAAAGUCACAGUUCAGAGAAGGUACAUGAGGAUCACCCAUGUAGAAC			76.7	64.4
GGAAAUCAUGUAGGAUAUGCAUGGCGAAGCUACGCAGAAGGACAUGAGGAUCACCCAUGUUCUGGCUACCGAGUUCGGUGGCAA			22.5	104
UGCCUUUGAGGAUAUACAUUGAAUUUGAUUCAUGUAAAACUACAUGAGGAUCACCCAUGUAGAAGGCAAGGGCU			18.7	27.7
UCGGUUACAUGAGGAUCACCCAUGUCUCGGGCCCUAUUUAGCAGAAGGCCAGCUGGGCUACGGAUGGAGGAUAUGCUUAUGGCC	147	36.5		
GGAAUAGCAUGAGGAUAUGCUGGAGUUUAGACAGCAGAAGGCAUGUCAUAAGACAUGAGGAUCACCCAUGUAAUUACAAUACCA	102	11.7		
GCCAUCGCAUGAGGAUAUGCUCCCGUUUCGGGAGCAGAAGGCAUGUCGUAAGACAUGAGGAUCACCCAUGUAGUUAAGAUGGCA	855	59.6		
CAGUACUGAGGAUAUACAUGAGGAUCACCCAUGUGCUUCAGCUAGGAUACUAGCAUUAGUAGAAGGCAGUACUG			10.9	64.1
UUACUAUAACAGAAGGGUAGAUAAUAUAUAAAUGCAGGAUAUGUUACAUGAGGAUCACCCAUGUUUCACCCACAUGAGGAUCAC			27.9	55.4
GGGACUCUAAAUGGGCUGUCGACAUAGGAUAUGAUGUGCGACAUGAGGAUCACCCAUGUAACGAAUUAGAAGGGUGUAGGCAUG	574	173		
GUUUAGUGAGGAUAUGUGGCUUCGAUCGUGCGAAGAAGGCUACAGAAGGCACAUGAGGAUCACCCAUGUUCCUC			101	728
AUGCGUCGAGAGGAUAUUUGCGAGGUGACCAGCAAAGAAGGUUCGACAUGAGGAUCACCCAUGUCCAGCAUUUG			34.2	72.8
CAAGGCUUCACAGGAUAUAUUGAUGACAUGAGGAUCACCCAUGUACCGGCAGUAGAAGGGUGAACGCUCGUGGCCACGUGCGUG	130	35.6		
UGAUCUUUUGUUAGGAUAUGCUGUUUUUUUUUUCAGCAGAAGGGACAUGAGGAUCACCCAUGUUUUGUCAUAAA			12.4	24.9
UUAAUGAUGUUAGGAUAUACAUGAGGAAUCCUCGUAGAAGGAACAUGACAUGAGGAUCACCCAUGUAACGCUCCGUAGAGCGUA	70.2	94.3		
GCCAUCGCAUGAGGAUAUGCUCGGGUUUCCCGAGCAGAAGGCAUGUGAUAACACAUGAGGAUCACCCAUGUAGUUAAGAUGGCA	5.69	4.83		
CAUCAGUCUGUGAGGAUAUUGGUCGAGUGACUUAUUAAGAAGGCACAUGAGGAUCACCCAUGUGGGAAGUCAGG			24.3	26.6
GGUUGUCAUCGUCGUCCUUUCGGUACAUGAGGAUCACCCAUGUAGGAUAUGCUGCAUUCGAUGUGGCAGAAGGGCAUGUGUGUU			25.5	71.5
AGCAGACGAGGAUAUAGAUUUAGAUACAUGAGGAUCACCCAUGUAUAGAUGUAUUUAGAUUUAGAAGGCGUCUGCU			211	221

Sequence	apparent Kd [1] [nM]	apparent Kd [2] [nM]	apparent Kd [3] [nM]	apparent Kd [4] [nM]
CCUAAGGAGGUAGGAUAUUGUGUGGUGGCCGGGCUCCCACGGCGAGCGGCACAAGAAGGAUCCCUACAUGAGGAUCACCCAUGU	25.5	20.3		
CAGGUAGACUGAGGAUAUACAAUAAGACCUAGUCUAUCUAGGUCAAUCACAUGAGGAUCACCCAUGUAGAAGGCAGUCUGCCUG			17.3	36.2
AUUAUAUAGUAAGGAUAUUGAUUAUUAUUUUAACAUGAGGAUCACCCAUGUAGCCUUAUGUAUAACAAGAAGGUACAUUUAUUA			56.2	58.4
AGCAGACGAGGAUAUAAAUUUGAUAACAUGAGGAUCACCCAUGUGAUCGAUAGAUCAAAUUUAGAAGGCGUCUGCU			647	940
CACGGAUAGUAGAAGGGUGACAUGAGGAUCACCCAUGUACUUAUUUAUUUAUUACUAUUUCAUACACAGGAUAUACUAUCCGUG	652	176		
GUCUUACAUGAGGAUCACCCAUGUGAGGAUAUCCGCGGCGCCGGGUUUCCGGCGCCGCGGAGAAGGCGCGUGUU			19.2	22.3
CGAUGUUAUGCAGGAUAUCUCCCUUGAAUGCGGAGAGAAGGGCAUAGGGAGACAUACGCCUUAUUACAUGAGGAUCACCCAUGU			8.42	7.86
AUCAGCUCGUGAGGAUAUGCGUCACUGCGUCAGCAGUGUGGUAAGAUCACAUGAGGAUCACCCAUGUAGAAGGCACGAGCUGAU			34	455
GGGUACAUCGGAGGAUAUCAUGUAGAUACAUGAGGAUCACCCAUGUCGAUGGAGACAUCGGAGAUUGAGAAGGCCGAUGUACCG	272	10.1		
GCUAGUAUUGCAGGAUAUUGUGUUUAAUUAUGGCAAGAAGGGCAUUACAUGAGGAUCACCCAUGUUUUCCUUAGUCAUACUAGC			5.57	6.63
GAGUGGAUGAGACCGCGGGCGACAUGAGGAUCACCCAUGUUGCAGGAUAUCAGUGCGUCGGCGCCUGAGAAGGGCGACAAUCAU			6.56	7.11
AUAUAUGCUAACAUGAGGAUCACCCAUGUGUUAUACUUAAUAUAGGAUAUGUUUAUACUUUUUGGGCAGAAGGAUGGCAUAUAU	26.1	21.8		
AUUUUAAUAUAGGAUAUCGAAAUUAUUAUUUAACGAGAAGGAUGAACAUGAGGAUCACCCAUGUGGUAUCAUGG			223	204
CUUACGCGAGGAUAUACAUGAGGAUCACCCAUGUAACGGUGUGUAAUAUAUAUUGCGUGUAGAAGGUGUGUGGG			87	101
UGGUACAUGAGGAUCACCCAUGUAAGAGCCCUCAUGCGAUGUAGAAGGUUAAUGCGAGUAGUGCUAAAGGAUAUACAUGAGUUU			212	173
UACUACGCAGGAUAUACAUGAGGAUCACCCAUGUGUCUGCGAUAGGCACGUGAAAUCCGUAGAAGGGUGUAGAU			42	109
AAAAGUUAAGGAUAUACAGGGAGCCGCGGCGACUCGCCGCAACAUGAGGAUCACCCAUGUAGAAGGUAGCCAAA			27.6	62.8
GCGUCAGAAUUAAUUGUGACAUACAGAAGGCAAUAGUUAAUUUCAGACAUGAGGAUCACCCAUGUUGAGGAUAUGUAGAGAAUC			11.8	10.5
GGGUGAUCUUUAGGAUAUCCCGCGCCAAAGUGCGUUUAUACUACAUGAGGAUCACCCAUGUAACGGGAGAAGGGAGGAAGCCCG	81.7	29		
GUACGUGGACAGAAGGCGACAUGAGGAUCACCCAUGUUGGCUCGGGUACGAGCAAUCCGCGUGAUUGAGGAUAUGUCUGCGGGC			6.25	9.93
UGUAUUAACGGAGGAUAUCGAUAUCAAACAUGAGGAUCACCCAUGUUGAGGAUCACCCAUGUCCACGAGAAGGCCGGCGUACUC	30.3	30		
GAGGAACAUGAGGAUCACCCAUGUGAGGAUAUGCAUAGUGAGGUAGUAGAAGUUGAAUGCAGAAGGUACACUGA			42.2	32.2
AAAGGACGAGGAUAUACAUGAGGAUCACCCAUGUAAAAAACAUAAUAAAAGAACUUAUGUAGAAGGCGUCCAAA			58.6	336
GUUAAACAUGAGGAUCACCCAUGUAAGGAUAUGCUGCGGUCGCGCUGACGUGACUGCAGCAGAAGGUACAAUUG			100	77.4
UUAAUUAUACAAGGAUAUCUAUUGUAGUUUCGACAUACAUGAGGAUCACCCAUGUUAGUAUGUUUAGAGAAGGUGUAUUUUCAG	28.1	25.2		
AUAAUUAAUGCAGGAUAUCAGCACGUGUAGUGCUGAGAAGGGCACAUGAGGAUCACCCAUGUGAUCAAUUAAUAUUAAUAUUAU			61	275
UUGCUCGUGUGAGGAUAUGCCGCCGUUUCGGCUGCAGAAGGUACUCUGUUACAUGAGGAUCACCCAUGUCUCUGUUGUUUCGUG	39	47.5		
